Data from paper PMC8317200 (Journal of medicinal chemistry, 2020).
Residues, ends and D or L forms follow the SMILES beside them. *: point of attachment. Adamantane1carbonyl = O=C(C12CC3CC(CC(C3)C1)C2)*; OtBu = CC(C)(C)O*; OAll = C=CCO*; OPr = CCCO*

B1: Nav1.6 C-terminal tail, aa 1767–1912 (domain or fragment, human, UniProt Q9UQD0-1 1767-1912, looked up)
chain: ENFSVATEESADPLSEDDFETFYEIWEKFDPDATQFIEYCKLADFADALEHPLRVPKPNTIELIAMDLPMVSGDRIHCLDILFAFTKRVLGDSGELDILRQQMEERFVASNPSKVSYEPITTTLRRKQEEVSAVVLQRAYRGHLAR
B2: fibroblast growth factor 14 (FGF14), aa 64–252 (domain or fragment, human, UniProt Q92915-2 64-252, looked up)
chain: KNKNPTDPQLKGIVTRLYCRQGYYLQMHPDGALDGTKDDSTNSTLFNLIPVGLRVVAIQGVKTGLYIAMNGEGYLYPSELFTPECKFKESVFENYYVIYSSMLYRQQESGRAWFLGLNKEGQAMKGNRVKKTKPAAHFLPKPLEVAMYREPSLHDVGETVPKPGVTPSKSTSASAIMNGGKPVNKSKTT

Tests used:
Nav1.6 C-terminal tail = Nav1.6 C-terminal tail (Homo sapiens, UniProt Q9UQD0); assay: Surface plasmon resonance; assay type: binding; details: for koff: read-out: koff Nav1.6 C-terminal tail; for kon: read-out: kon Nav1.6 C-terminal tail
Nav1.1 channels = Nav1.1 channels (Homo sapiens, UniProt P35498); assay: Whole-cell patch-clamp electrophysiology in HEK-Nav1.1 cells; assay type: cell-based
FGF14 = target: T1, FGF14 (Homo sapiens, UniProt Q92915); assay: Surface plasmon resonance; assay type: binding; details: for koff: read-out: koff FGF14; for kon: read-out: kon FGF14
T1 sequence (Q92915 64-252 isoform Q92915-2): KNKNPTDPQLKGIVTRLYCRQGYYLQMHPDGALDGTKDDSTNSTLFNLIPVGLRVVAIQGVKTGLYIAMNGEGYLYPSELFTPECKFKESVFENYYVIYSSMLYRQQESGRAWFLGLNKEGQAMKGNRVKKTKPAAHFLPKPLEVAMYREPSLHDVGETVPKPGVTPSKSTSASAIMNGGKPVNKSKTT

Nav1.2 channels = Nav1.2 channels (Homo sapiens, UniProt Q99250); assay: Whole-cell patch-clamp electrophysiology in HEK-Nav1.2 cells; assay type: cell-based
Chain of Nav1.2 channels (Q99250 whole entry): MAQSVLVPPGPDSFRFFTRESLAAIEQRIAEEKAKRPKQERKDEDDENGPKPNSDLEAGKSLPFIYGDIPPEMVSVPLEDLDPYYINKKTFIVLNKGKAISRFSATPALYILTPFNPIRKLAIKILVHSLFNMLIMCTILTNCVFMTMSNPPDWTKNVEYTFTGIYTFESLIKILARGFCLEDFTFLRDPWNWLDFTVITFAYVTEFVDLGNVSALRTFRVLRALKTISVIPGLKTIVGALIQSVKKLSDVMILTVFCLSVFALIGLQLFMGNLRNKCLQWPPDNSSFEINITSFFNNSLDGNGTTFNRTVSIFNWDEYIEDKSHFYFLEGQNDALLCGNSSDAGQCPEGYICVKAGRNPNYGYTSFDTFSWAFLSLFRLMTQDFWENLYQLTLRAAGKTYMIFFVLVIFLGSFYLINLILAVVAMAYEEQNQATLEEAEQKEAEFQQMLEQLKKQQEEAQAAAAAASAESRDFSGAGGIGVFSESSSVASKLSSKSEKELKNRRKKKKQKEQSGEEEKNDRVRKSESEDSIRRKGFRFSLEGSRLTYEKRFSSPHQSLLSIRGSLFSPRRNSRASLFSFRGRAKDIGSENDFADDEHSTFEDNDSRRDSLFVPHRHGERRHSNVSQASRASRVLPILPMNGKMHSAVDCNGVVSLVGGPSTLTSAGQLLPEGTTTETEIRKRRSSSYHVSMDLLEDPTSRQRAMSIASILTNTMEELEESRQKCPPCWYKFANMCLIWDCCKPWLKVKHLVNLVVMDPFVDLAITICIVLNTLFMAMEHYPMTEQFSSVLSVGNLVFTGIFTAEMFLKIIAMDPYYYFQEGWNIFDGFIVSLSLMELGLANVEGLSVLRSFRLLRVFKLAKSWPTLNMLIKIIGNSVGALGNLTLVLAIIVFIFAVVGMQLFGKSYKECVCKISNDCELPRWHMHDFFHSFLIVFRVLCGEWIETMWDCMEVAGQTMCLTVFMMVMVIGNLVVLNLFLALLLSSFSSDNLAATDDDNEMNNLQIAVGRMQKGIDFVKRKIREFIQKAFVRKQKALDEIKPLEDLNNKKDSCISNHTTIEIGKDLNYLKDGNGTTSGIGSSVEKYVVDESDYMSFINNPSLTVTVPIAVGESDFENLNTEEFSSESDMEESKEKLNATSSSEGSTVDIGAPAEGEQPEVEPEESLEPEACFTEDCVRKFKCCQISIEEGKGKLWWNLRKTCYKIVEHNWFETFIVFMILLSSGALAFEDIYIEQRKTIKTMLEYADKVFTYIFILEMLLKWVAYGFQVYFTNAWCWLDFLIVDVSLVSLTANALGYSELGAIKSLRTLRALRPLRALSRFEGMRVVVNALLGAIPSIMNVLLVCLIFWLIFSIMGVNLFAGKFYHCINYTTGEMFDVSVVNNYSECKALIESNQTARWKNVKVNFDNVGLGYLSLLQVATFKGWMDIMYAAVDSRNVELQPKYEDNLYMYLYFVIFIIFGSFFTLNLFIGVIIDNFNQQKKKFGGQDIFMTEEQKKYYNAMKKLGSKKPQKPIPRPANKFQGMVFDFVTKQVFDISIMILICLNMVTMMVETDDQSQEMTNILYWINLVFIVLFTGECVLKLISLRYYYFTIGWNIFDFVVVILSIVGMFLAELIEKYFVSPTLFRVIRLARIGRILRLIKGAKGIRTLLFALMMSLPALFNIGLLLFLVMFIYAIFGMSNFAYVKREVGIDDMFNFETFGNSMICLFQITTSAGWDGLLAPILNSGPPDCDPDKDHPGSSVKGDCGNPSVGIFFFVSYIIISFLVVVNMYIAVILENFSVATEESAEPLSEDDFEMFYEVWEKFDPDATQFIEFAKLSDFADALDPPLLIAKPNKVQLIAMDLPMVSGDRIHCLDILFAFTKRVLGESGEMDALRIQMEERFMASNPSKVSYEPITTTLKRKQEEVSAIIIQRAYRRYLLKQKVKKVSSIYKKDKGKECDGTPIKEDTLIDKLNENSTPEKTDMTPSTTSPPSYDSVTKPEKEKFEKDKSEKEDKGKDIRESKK

[1] = target: human Nav1.6 (HEK-Nav1.6) channels (Homo sapiens, UniProt Q9UQD0); assay type: cell-based; details: 30 μM; absence of FGF14
Chain of human Nav1.6 (HEK-Nav1.6) channels (Q9UQD0 whole entry): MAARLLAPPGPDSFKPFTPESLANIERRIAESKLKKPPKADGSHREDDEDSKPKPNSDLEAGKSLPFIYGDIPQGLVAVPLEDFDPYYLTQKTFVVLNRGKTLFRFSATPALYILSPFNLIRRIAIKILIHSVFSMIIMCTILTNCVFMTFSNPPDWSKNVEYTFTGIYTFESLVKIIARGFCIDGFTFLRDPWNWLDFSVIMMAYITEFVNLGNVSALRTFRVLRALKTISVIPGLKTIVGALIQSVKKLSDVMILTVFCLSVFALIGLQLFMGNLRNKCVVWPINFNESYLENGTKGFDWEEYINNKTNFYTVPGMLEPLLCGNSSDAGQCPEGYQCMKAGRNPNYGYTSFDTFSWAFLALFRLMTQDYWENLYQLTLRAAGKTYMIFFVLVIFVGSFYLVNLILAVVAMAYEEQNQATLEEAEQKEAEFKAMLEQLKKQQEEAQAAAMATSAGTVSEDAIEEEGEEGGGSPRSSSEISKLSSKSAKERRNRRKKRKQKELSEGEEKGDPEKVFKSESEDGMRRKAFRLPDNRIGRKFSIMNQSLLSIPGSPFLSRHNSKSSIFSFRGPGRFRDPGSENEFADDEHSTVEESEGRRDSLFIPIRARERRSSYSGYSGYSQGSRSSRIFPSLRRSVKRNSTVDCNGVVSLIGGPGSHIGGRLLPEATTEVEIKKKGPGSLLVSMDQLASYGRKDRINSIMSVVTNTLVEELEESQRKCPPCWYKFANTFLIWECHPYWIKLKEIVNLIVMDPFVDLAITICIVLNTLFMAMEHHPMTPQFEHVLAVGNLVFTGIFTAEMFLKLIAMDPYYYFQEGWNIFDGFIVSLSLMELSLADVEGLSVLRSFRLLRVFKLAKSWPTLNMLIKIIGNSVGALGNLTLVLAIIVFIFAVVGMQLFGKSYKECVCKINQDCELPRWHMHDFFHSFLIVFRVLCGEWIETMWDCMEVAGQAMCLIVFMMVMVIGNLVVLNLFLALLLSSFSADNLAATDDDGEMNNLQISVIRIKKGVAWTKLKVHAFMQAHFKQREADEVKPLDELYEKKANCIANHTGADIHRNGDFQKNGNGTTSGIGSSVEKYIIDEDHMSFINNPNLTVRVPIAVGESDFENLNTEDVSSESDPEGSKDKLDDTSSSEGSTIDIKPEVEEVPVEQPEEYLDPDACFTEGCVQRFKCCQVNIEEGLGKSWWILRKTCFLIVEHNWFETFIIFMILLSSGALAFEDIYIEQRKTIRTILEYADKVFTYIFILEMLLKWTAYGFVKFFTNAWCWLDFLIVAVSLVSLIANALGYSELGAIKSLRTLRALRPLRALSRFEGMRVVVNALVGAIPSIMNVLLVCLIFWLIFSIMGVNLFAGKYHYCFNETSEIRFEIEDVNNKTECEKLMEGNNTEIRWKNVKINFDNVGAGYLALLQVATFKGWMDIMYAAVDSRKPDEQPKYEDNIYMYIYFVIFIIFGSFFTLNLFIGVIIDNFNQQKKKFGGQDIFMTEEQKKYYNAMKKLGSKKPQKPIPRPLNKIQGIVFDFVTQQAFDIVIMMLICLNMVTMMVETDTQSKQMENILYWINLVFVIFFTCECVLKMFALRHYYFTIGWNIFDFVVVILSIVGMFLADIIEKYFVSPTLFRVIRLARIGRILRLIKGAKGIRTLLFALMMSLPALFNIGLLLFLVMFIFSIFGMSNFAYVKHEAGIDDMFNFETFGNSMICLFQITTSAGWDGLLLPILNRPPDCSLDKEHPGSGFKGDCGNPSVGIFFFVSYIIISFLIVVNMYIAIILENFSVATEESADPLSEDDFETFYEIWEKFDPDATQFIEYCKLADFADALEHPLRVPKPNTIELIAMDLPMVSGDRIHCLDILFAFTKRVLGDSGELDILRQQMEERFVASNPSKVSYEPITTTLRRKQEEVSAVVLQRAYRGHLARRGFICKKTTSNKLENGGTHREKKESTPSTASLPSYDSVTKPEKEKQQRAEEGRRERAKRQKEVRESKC
Summary of the method: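 HEK293 cells stably expressing human Nav1.6 were kept under 500 μg/mL G418 with no FGF14 transfection. They were washed and re-plated at very low density onto glass coverslips, and the test compound was applied at 30 μM. Whole-cell patch clamp used extracellular solution (mM): 140 NaCl, 3 KCl, 1 MgCl2, 1 CaCl2, 10 HEPES, 10 glucose.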

[2] = target: B2; assay: SPR
[3] = target: B1; assay: SPR
FGF14:Nav1.6 = FGF14:Nav1.6 (Homo sapiens, UniProt Q92915+Q9UQD0); assay: SPR of FGF14 binding to Nav1.6 C-terminal tail, alone or in complex with 21a; details: FGF14 alone
Summary of the method: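 Recombinant human Nav1.6 C-terminal tail (aa 1763–1976, His-tagged, E. coli-expressed, purified by column chromatography) amine-coupled to a CM5 chip (934 RU). FGF14 at 15.6–1500 nM, complexed with 2.1% DMSO alone, was flowed over the chip at 25 °C and 50 μL/min. Injection 120 s, dissociation 150 s, then regeneration (600 mM NaCl, 5% DMSO). kon and koff came from a Langmuir 1:1 fit.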

In the case of COC(=O)[C@@H](NC(=O)[C@H](CCC(=O)OC(C)(C)C)NC(=O)[C@H](CC(C)C)NC(=O)[C@@H]1CCCN1C(=O)C12CC3CC(CC(C3)C1)C2)C(C)C [Compound 21a, tert-Butyl (S)-4-((S)-2-((S)-1-((3S,5S,7S)-adamantane-1-carbonyl)pyrrolidine-2-carboxamido)-4-methylpentanamido)-5-(((S)-1-methoxy-3-methyl-1-oxobutan-2-yl)amino)-5-oxopentanoate] (Adamantane1carbonyl-PLE(OtBu)V-OMe), the “Binding to Nav1.6 C-terminal tail by SPR (in words)” value (“Binding … (in words)” below) (Nav1.6 C-terminal tail) is reported as “appreciable binding”, the koff (Nav1.6 C-terminal tail) is reported as 0.00357 s⁻¹ and the kon (Nav1.6 C-terminal tail) is reported as 62300 M⁻¹ s⁻¹. The “Changes in the kinetic properties of Nav1.1 channels” value (Nav1.1 channels) was “no changes”, the koff (FGF14) was 0.00933 s⁻¹ and the kon (FGF14) was 4660 M⁻¹ s⁻¹. The “Changes in the kinetic properties of Nav1.2 channels” value (Nav1.2 channels) was “no changes”.

C=CCOC(=O)[C@@H](NC(=O)[C@H](CCC(=O)OC(C)(C)C)NC(=O)[C@H](CC(C)C)NC(=O)[C@@H]1CCCN1C(=O)C12CC3CC(CC(C3)C1)C2)C(C)C [Compound 23a, tert-Butyl (S)-4-((S)-2-((S)-1-((3S,5S,7S)-adamantane-1-carbonyl)pyrrolidine-2-carboxamido)-4-methylpentanamido)-5-(((S)-1-(allyloxy)-3-methyl-1-oxobutan-2-yl)amino)-5-oxopentanoate] (Adamantane1carbonyl-PLE(OtBu)V-OAll) was tested, and the koff (FGF14) was 0.00932 s⁻¹, the kon (FGF14) was 17900 M⁻¹ s⁻¹ and the “Effect on Nav1.6-mediated currents” value [1] was “unaffected”.

With CCOC(=O)[C@@H](NC(=O)[C@H](CCC(=O)OC(C)(C)C)NC(=O)[C@H](CC(C)C)NC(=O)[C@@H]1CCCN1C(=O)C12CC3CC(CC(C3)C1)C2)C(C)C [Compound 23f, tert-Butyl (4S)-4-((2S)-2-((2S)-1-((1R,3R)-adamantane-1-carbonyl)pyrrolidine-2-carboxamido)-4-methylpentanamido)-5-(((S)-1-ethoxy-3-methyl-1-oxobutan-2-yl)amino)-5-oxopentanoate] (Adamantane1carbonyl-PLE(OtBu)V-OEt) the “Binding … (in words)” value (Nav1.6 C-terminal tail) was “appreciable binding”, the koff (Nav1.6 C-terminal tail) was 0.0122 s⁻¹ and the kon (Nav1.6 C-terminal tail) was 2640 M⁻¹ s⁻¹. It also gave a koff (FGF14) of 0.0205 s⁻¹ and a kon (FGF14) of 217 M⁻¹ s⁻¹.

With CCCOC(=O)[C@@H](NC(=O)[C@H](CCC(=O)OC(C)(C)C)NC(=O)[C@H](CC(C)C)NC(=O)[C@@H]1CCCN1C(=O)C12CC3CC(CC(C3)C1)C2)C(C)C [Compound 23g, tert-Butyl (4S)-4-((2S)-2-((2S)-1-((1R,3R)-adamantane-1-carbonyl)pyrrolidine-2-carboxamido)-4-methylpentanamido)-5-(((S)-3-methyl-1-oxo-1-propoxybutan-2-yl)amino)-5-oxopentanoate] (Adamantane1carbonyl-PLE(OtBu)V-OPr) the “Binding … (in words)” value (Nav1.6 C-terminal tail) was “appreciable binding”, the koff (Nav1.6 C-terminal tail) was 0.0492 s⁻¹ and the kon (Nav1.6 C-terminal tail) was 340 M⁻¹ s⁻¹. The koff (FGF14) was 0.0204 s⁻¹ and the kon (FGF14) was 289 M⁻¹ s⁻¹.

B1 gave a Kd [2] of 228 ± 57.5 nM, a koff [2] of 0.00171 s⁻¹ and a kon [2] of 21800 M⁻¹ s⁻¹.

With B2 the “KD with 10 μM 21a” value [3] was 1420 ± 135 nM.

B3: FGF14: purified recombinant human fibroblast growth factor 14 protein flown over Nav1.6 C-terminal tail in SPR (protein)
chain: KNKNPTDPQLKGIVTRLYCRQGYYLQMHPDGALDGTKDDSTNSTLFNLIPVGLRVVAIQGVKTGLYIAMNGEGYLYPSELFTPECKFKESVFENYYVIYSSMLYRQQESGRAWFLGLNKEGQAMKGNRVKKTKPAAHFLPKPLEVAMYREPSLHDVGETVPKPGVTPSKSTSASAIMNGGKPVNKSKTT
modifications: left off: His6, N-terminal, state not stated
B3 was tested, and the “koff of FGF14 binding to Nav1.6 C-terminal tail” value (FGF14:Nav1.6) was 0.00171 ± 1.02e-05 s⁻¹ and the “kon of FGF14 binding to Nav1.6 C-terminal tail” value (FGF14:Nav1.6) was 21800 ± 160 M⁻¹ s⁻¹.
